Measured values as given in ChEMBL document CHEMBL1131460, “2-substituted (2SR)-2-amino-2-((1SR,2SR)-2-carboxycycloprop-1-yl)glycines as potent and selective antagonists of group II metabotropic glutamate receptors. 2. Effects of aromatic substitution, pharmacological characterization, and bioavailability” (J Med Chem, 1998).

How the values were obtained:
[1] = Half-life in rat plasma when administered intraperitoneally at a dose of 10 mg/kg; assay type: ADME, organism-based; parameters: dose 10 mg/kg, route intraperitoneal; settings: ip
Method in brief: (§1)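 Male Fischer 344 rats were dosed at 10 mg/kg iv, 10 mg/kg ip, or 10 or 100 mg/kg po, with five rats per route and dose. One rat was sampled for blood and brain at each time: 0.25, 0.5, 1, 2 and 4 h after iv/ip, and 0.5, 1, 2, 4 and 6 h after po. Plasma and brain homogenates were derivatized, extracted and quantified by negative-ion chemical ionization GCMS (LOQ 100 pg/mL plasma, 1 ng/g brain).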

[2] = Half-life in rat plasma when administered intravenously at a dose of 10 mg/kg; assay type: ADME, organism-based; parameters: dose 10 mg/kg, route intravenous; settings: iv; method in brief: as §1
in vivo = settings: brain, iv, 10 mg/kg
[3] = Plasma concentration after 0.5 hr at a dose of 10 mg/kg when administered perorally; settings: po
[4] = Brain concentration after 4 hr at a dose of 10 mg/kg when administered intravenously; settings: iv
[5] = Half-life in rat plasma when administered perorally at a dose of 10 mg/kg; assay type: ADME, organism-based; parameters: dose 10 mg/kg, route oral; settings: po; method in brief: as §1
[6] = Plasma concentration after 4 hr at a dose of 10 mg/kg when administered intravenously; settings: iv
Rattus norvegicus [7] = test: Volume of distribution in rat plasma when administered intravenously at a dose of 10 mg/kg; settings: in vivo, iv
[8] = Brain concentration after 0.5 hr at a dose of 10 mg/kg when administered perorally; settings: po
[9] = Brain concentration after 2 hr at a dose of 10 mg/kg when administered intravenously; settings: iv
[10] = Plasma concentration after 0.5 hr at a dose of 100 mg/kg when administered perorally; settings: po
[11] = Time of maximum concentration achieved in rat brain when administered perorally at a dose of 100 mg/kg; assay type: ADME, organism-based; parameters: dose 100 mg/kg, route oral; settings: po
Method in brief: (§2)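 Male Fischer 344 rats dosed iv or ip at 10 mg/kg, or orally at 10 or 100 mg/kg; five rats per route and dose. Blood and brain taken from one rat per time point (0.25, 0.5, 1, 2, 4 h after iv/ip; 0.5, 1, 2, 4, 6 h after po). Plasma and brain homogenates derivatized, extracted, assayed by negative-ion chemical ionization GCMS (LOQ 100 pg/mL plasma, 1 ng/g brain).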

[12] = Time of maximum concentration achieved in rat plasma when administered perorally at a dose of 10 mg/kg; assay type: ADME, organism-based; parameters: dose 10 mg/kg, route oral; settings: po; method in brief: as §2
Rattus norvegicus [13] = test: Bioavailability was evaluated in rat plasma when administered intravenously at a dose of 10 mg/kg; <Tr>; assay type: ADME, organism-based; settings: in vivo, iv
[14] = Maximum concentration achieved in rat brain when administered intraperitoneally at a dose of 10 mg/kg; assay type: ADME, organism-based; parameters: dose 10 mg/kg, route intraperitoneal; settings: ip; method in brief: as §2
Rattus norvegicus [15] = test: Area under curve was evaluated in rat plasma when administered intravenously at a dose of 10 mg/kg for infinite hours; assay type: ADME, organism-based; parameters: time infinity, dose 10 mg/kg, route intravenous; settings: in vivo, iv; method in brief: as §1
Rattus norvegicus [16] = test: Area under curve was evaluated in rat plasma when administered intraperitoneally at a dose of 10 mg/kg for infinite hours; assay type: ADME, organism-based; parameters: time infinity, dose 10 mg/kg, route intraperitoneal; settings: in vivo, ip; method in brief: as §1
[17] = Plasma concentration after 0.5 hr at a dose of 10 mg/kg when administered intravenously; settings: iv
[18] = Plasma concentration after 4 hr at a dose of 100 mg/kg when administered perorally; settings: po
[19] = Brain concentration after 2 hr at a dose of 10 mg/kg when administered perorally; settings: po
[20] = Plasma concentration after 2 hr at a dose of 10 mg/kg when administered intravenously; settings: iv
[21] = Plasma concentration after 2 hr at a dose of 10 mg/kg when administered perorally; settings: po
[22] = Plasma concentration after 0.5 hr at a dose of 10 mg/kg when administered intraperitoneally; settings: ip
[23] = Maximum concentration achieved in rat plasma when administered intravenously at a dose of 10 mg/kg; assay type: ADME, organism-based; parameters: dose 10 mg/kg, route intravenous; settings: iv; method in brief: as §2
[24] = Brain concentration after 0.5 h at a dose of 10 mg/kg when administered intraperitoneally; settings: ip
Rattus norvegicus [25] = test: Area under curve was evaluated in rat plasma when administered perorally at a dose of 10 mg/kg for infinite hours; assay type: ADME, organism-based; parameters: time infinity, dose 10 mg/kg, route oral; settings: in vivo, po; method in brief: as §1
[26] = Plasma concentration after 4 hr at a dose of 10 mg/kg when administered perorally; settings: po
[27] = Plasma concentration after 6 hr at a dose of 10 mg/kg when administered perorally; settings: po
[28] = Plasma concentration after 2 hr at a dose of 100 mg/kg when administered perorally; settings: po
Rattus norvegicus [29] = test: Area under curve was evaluated in rat brain when administered perorally at a dose of 100 mg/kg for 4 or 6 hours; assay type: ADME, organism-based; parameters: dose 100 mg/kg, route oral; settings: in vivo, po
[30] = Brain concentration after 1 hr at a dose of 10 mg/kg when administered perorally; settings: po
[31] = Volume of distribution in rat plasma when administered intraperitoneally at a dose of 10 mg/kg; settings: ip
[32] = Maximum concentration achieved in rat brain when administered perorally at a dose of 10 mg/kg; assay type: ADME, organism-based; parameters: dose 10 mg/kg, route oral; settings: po; method in brief: as §2
[33] = Half-life in rat plasma when administered perorally at a dose of 100 mg/kg; assay type: ADME, organism-based; parameters: dose 100 mg/kg, route oral; settings: po; method in brief: as §2
Rattus norvegicus [34] = test: Area under curve was evaluated in rat plasma when administered perorally at a dose of 10 mg/kg for 4 or 6 hours; assay type: ADME, organism-based; parameters: dose 10 mg/kg, route oral; settings: in vivo, po; method in brief: as §1
Rattus norvegicus [35] = test: Area under curve was evaluated in rat brain when administered intravenously at a dose of 10 mg/kg for infinite hours; assay type: ADME, organism-based; parameters: time infinity, dose 10 mg/kg, route intravenous; settings: in vivo, iv
[36] = Time of maximum concentration achieved in rat brain when administered perorally at a dose of 10 mg/kg; assay type: ADME, organism-based; parameters: dose 10 mg/kg, route oral; settings: po; method in brief: as §2
[37] = Brain concentration after 4 hr at a dose of 10 mg/kg when administered intraperitoneally; settings: ip
[38] = Brain concentration after 1 hr at a dose of 100 mg/kg when administered perorally; settings: po
[39] = Plasma concentration after 1 hr at a dose of 10 mg/kg when administered perorally; settings: po
[40] = Brain concentration after 2 hr at a dose of 100 mg/kg when administered perorally; settings: po
Rattus norvegicus [41] = test: Area under curve was evaluated in rat plasma when administered perorally at a dose of 100 mg/kg for infinite hours; assay type: ADME, organism-based; parameters: time infinity, dose 100 mg/kg, route oral; settings: in vivo, po; method in brief: as §1
[42] = Bioavailability in rat (dose 10 mg/kg p.o.); assay type: ADME, organism-based; settings: in vivo, po
[43] = Brain concentration after 6 hr at a dose of 100 mg/kg when administered perorally; settings: po
[44] = Maximum concentration achieved in rat brain when administered intravenously at a dose of 10 mg/kg; assay type: ADME, organism-based; parameters: dose 10 mg/kg, route intravenous; settings: iv; method in brief: as §2
[45] = Maximum concentration achieved in rat plasma when administered perorally at a dose of 10 mg/kg; assay type: ADME, organism-based; parameters: dose 10 mg/kg, route oral; settings: po; method in brief: as §2
[46] = Plasma concentration after 1 hr at a dose of 10 mg/kg when administered intravenously; settings: iv
Rattus norvegicus [47] = test: Area under curve was evaluated in rat brain when administered intravenously at a dose of 10 mg/kg for 4 or 6 hours; assay type: ADME, organism-based; parameters: dose 10 mg/kg, route intravenous; settings: in vivo, iv
[48] = Brain concentration after 4 hr at a dose of 100 mg/kg when administered perorally; settings: po
[49] = Clearance rate in rat plasma when administered intravenously at a dose of 10 mg/kg; assay type: ADME, organism-based; parameters: dose 10 mg/kg, route intravenous; settings: iv, read-out: Clp (converted); method in brief: as §1

N[C@](CC1c2ccccc2Oc2ccccc21)(C(=O)O)[C@H]1C[C@@H]1C(=O)O
half-life [1]: 0.44 h | half-life [2]: 0.48 h | concentration at 0.25 h (in vivo): 234 ng/g | concentration at 0.5 h [3]: 64.1 ng/mL | concentration at 4 h [4]: 145 ng/g | half-life [5]: 2.64 h | concentration at 4 h [6]: 35.9 ng/mL | Vd (Rattus norvegicus [7]): 0.83 L/kg | concentration at 0.5 h [8]: 1.7 ng/g | concentration at 2 h [9]: 177 ng/g | concentration at 0.5 h [10]: 197 ng/mL | Tmax [11]: 6 h | Tmax [12]: 0.5 h | Bioavailabiility (Rattus norvegicus [13]): <Tr> | Cmax [14]: 246 ng/g | AUC (Rattus norvegicus [15]): 8400 ng·h/mL | AUC (Rattus norvegicus [16]): 12800 ng·h/mL | concentration at 0.5 h [17]: 5970 ng/mL | concentration at 4 h [18]: 95.5 ng/mL | concentration at 2 h [19]: 3 ng/g | concentration at 2 h [20]: 845 ng/mL | concentration at 2 h [21]: 50 ng/mL | concentration at 0.5 h [22]: 10700 ng/mL | Cmax [23]: 12000 ng/mL | concentration at 0.5 h [24]: 246 ng/g | AUC (Rattus norvegicus [25]): 284 ng·h/mL | concentration at 4 h [26]: 28.3 ng/mL | concentration at 6 h [27]: 17.5 ng/mL | concentration at 2 h [28]: 420 ng/mL | AUC (Rattus norvegicus [29]): 120 ng·h/mL | concentration at 1 h [30]: 2.1 ng/g | Vd [31]: 0.49 L/kg | Cmax [32]: 7.4 ng/g | half-life [33]: 1.94 h | AUC (Rattus norvegicus [34]): 217 ng·h/mL | AUC (Rattus norvegicus [35]): 1840 ng·h/mL | Tmax [36]: 4 h | concentration at 4 h [37]: 149 ng/g | concentration at 1 h [38]: 16.4 ng/g | concentration at 1 h [39]: 48.3 ng/mL | concentration at 2 h [40]: 23.9 ng/g | AUC (Rattus norvegicus [41]): 1660 ng·h/mL | F [42]: 2% | bioavailability [42]: 3.4% | concentration at 6 h [43]: 29.6 ng/g | Cmax [44]: 243 ng/g | Cmax [45]: 64.1 ng/mL | concentration at 1 h [46]: 2440 ng/mL | AUC (Rattus norvegicus [47]): 701 ng·h/mL | concentration at 4 h [48]: 20.1 ng/g | clearance [49]: 19.8 mL/min/kg
